Values after ≈ are worked out from the molar mass of the structure shown. Active and inactive are the calls of the source. The rule behind the calls is not given here.
Columns and labels:
L5178Y = experiment: Cytotoxicity against mouse L5178Y cells by MTT assay; assay type: functional, cell-based
Method in brief: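 MTT proliferation assay on the L5178Y murine lymphoma line, run three times; kahalalide F as positive control and 0.1% DMSO in medium as negative control.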

Staphylococcus aureus [1] = experiment: Antibacterial activity against Staphylococcus aureus ATCC 25923 by broth microdilution method; assay type: functional
Staphylococcus aureus [2] = experiment: Antibacterial activity against methicilin-resistant Staphylococcus aureus ATCC 700699 by broth microdilution method; assay type: functional; conditions: Mu50
Method in brief: (§1)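 MIC determined by broth microdilution following CLSI recommendations, with moxifloxacin as positive control and DMSO as negative control.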

Enterococcus faecalis [3] = experiment: Antibacterial activity against Enterococcus faecalis ATCC 29212 by broth microdilution method; assay type: functional; method in brief: as §1
Enterococcus faecalis [4] = experiment: Antibacterial activity against vancomycin-resistant Enterococcus faecalis ATCC 51299 by broth microdilution method; assay type: functional; method in brief: as §1
Enterococcus faecium [5] = experiment: Antibacterial activity against Enterococcus faecium ATCC 35667 by broth microdilution method; assay type: functional
Method in brief: (§2)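 MIC by broth microdilution following CLSI recommendations; moxifloxacin as positive control, DMSO as negative control.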

Enterococcus faecium [6] = experiment: Antibacterial activity against Enterococcus faecium ATCC 700221 by broth microdilution method; assay type: functional; method in brief: as §2
[7] = tested on: Mycobacterium tuberculosis; experiment: Antibacterial activity against Mycobacterium tuberculosis by broth microdilution method; assay type: functional
Acinetobacter baumannii = experiment: Antibacterial activity against Acinetobacter baumannii ATCC BAA1605 by broth microdilution method; assay type: functional; method in brief: as §2
MRC5 = experiment: Cytotoxicity against human MRC5 cells after 48 hrs by resazurin dye-based fluorescence analysis; assay type: cell-based; conditions: MRC5, 48 h
THP-1 = experiment: Cytotoxicity against human THP1 cells after 48 hrs by resazurin dye-based fluorescence analysis; assay type: cell-based; conditions: THP-1, 48 h

Row | SMILES | IC50 (L5178Y) [µM] | MIC (Staphylococcus aureus [1]) [µM] | MIC (Staphylococcus aureus [2]) [µM] | MIC (Enterococcus faecalis [3]) [µM] | MIC (Enterococcus faecalis [4]) [µM] | MIC (Enterococcus faecium [5]) [µM] | MIC (Enterococcus faecium [6]) [µM] | MIC [7] [µM] | MIC (Acinetobacter baumannii) [µM] | IC50 (MRC5) [µM] | IC50 (THP-1) [µM] | Activity (L5178Y)
1 | COC1=C[C@]2(OC[C@H]3Oc4c(ccc5c4C=CC(C)(C)O5)C(=O)[C@H]32)C(=O)CC1=O | 7.6 |  |  |  |  |  |  |  |  |  |  | 
2 | CC(C)=CCC/C(C)=C\Cc1c(O)cc(CCc2ccccc2)c(C(=O)O)c1O |  | 100 (≈ 39.5 µg/mL) | 100 (≈ 39.5 µg/mL) | 100 (≈ 39.5 µg/mL) | 100 (≈ 39.5 µg/mL) | 100 (≈ 39.5 µg/mL) | 100 (≈ 39.5 µg/mL) | > 50 | > 50 | 100 | 100 | inactive
3 | COc1cc2c(cc1OC)[C@@H]1C(=O)c3c(O)cc4c(c3O[C@@H]1CO2)C=CC(C)(C)O4 [TOXICAROL] | 0.2 |  |  |  |  |  |  |  |  |  |  | 
4 | CC(C)=CCC/C(C)=C/Cc1c(O)cc(CCc2ccccc2)cc1O |  | 25 (≈ 8.76 µg/mL) | 6.3 (≈ 2.21 µg/mL) | 25 (≈ 8.76 µg/mL) | 12.5 (≈ 4.38 µg/mL) | 12.5 (≈ 4.38 µg/mL) | 12.5 (≈ 4.38 µg/mL) | > 50 | > 50 |  | 50 | inactive
5 | COc1cc(/C=C/c2ccccc2)cc(OC)c1C/C=C(\C)CCC=C(C)C |  | > 100 | > 100 | > 100 | > 100 | 100 (≈ 37.7 µg/mL) | > 100 | > 50 | > 50 | 100 | 100 | inactive
6 | COc1cc2c(cc1OC)[C@@H]1C(=O)c3ccc4c(c3O[C@@H]1CO2)C[C@H](C(C)(C)O)O4 [DALPANOL] | 0.7 |  |  |  |  |  |  |  |  |  |  | 
7 | COc1cc(CCc2ccccc2)c(C(=O)O)c(O)c1C/C=C(/C)CCC=C(C)C |  | 12.5 (≈ 5.11 µg/mL) | 12.5 (≈ 5.11 µg/mL) | 6.3 (≈ 2.57 µg/mL) | 6.3 (≈ 2.57 µg/mL) | 6.3 (≈ 2.57 µg/mL) | 6.3 (≈ 2.57 µg/mL) | > 50 | > 50 | 100 | 100 | inactive
8 | CC(C)=CCC/C(C)=C/Cc1c(O)cc(/C=C/c2ccccc2)c(C(=O)O)c1O |  | 12.5 (≈ 4.91 µg/mL) | 12.5 (≈ 4.91 µg/mL) | 25 (≈ 9.81 µg/mL) | 25 (≈ 9.81 µg/mL) | 25 (≈ 9.81 µg/mL) | 25 (≈ 9.81 µg/mL) | > 50 | > 50 | 100 | 100 | inactive
9 | CC(C)=CCC/C(C)=C/Cc1c(O)cc(/C=C\c2ccccc2)c(C(=O)O)c1O |  | 50 (≈ 19.6 µg/mL) | 100 (≈ 39.2 µg/mL) | 50 (≈ 19.6 µg/mL) | 100 (≈ 39.2 µg/mL) | 50 (≈ 19.6 µg/mL) | 100 (≈ 39.2 µg/mL) | > 50 | > 50 | 100 | 100 | inactive
10 | CC(C)=CCC/C(C)=C/Cc1c(O)cc(/C=C\c2ccccc2)cc1O |  | 100 (≈ 34.8 µg/mL) | 100 (≈ 34.8 µg/mL) | 100 (≈ 34.8 µg/mL) | 100 (≈ 34.8 µg/mL) | 100 (≈ 34.8 µg/mL) | 100 (≈ 34.8 µg/mL) | > 50 | > 50 | 100 | 100 | inactive
11 | COc1cc2c(cc1OC)[C@@H]1C(=O)c3ccc4c(c3O[C@@H]1CO2)C=CC(C)(C)O4 [DEGUELIN] | 0.2 |  |  |  |  |  |  |  |  |  |  | 
12 | COc1ccc(-c2coc3cc(O)c(C/C=C(\C)CCC=C(C)C)c(O)c3c2=O)cc1O |  | 100 (≈ 43.7 µg/mL) | 100 (≈ 43.7 µg/mL) | 25 (≈ 10.9 µg/mL) | 50 (≈ 21.8 µg/mL) | 25 (≈ 10.9 µg/mL) | 12.5 (≈ 5.46 µg/mL) | > 50 | > 50 | 50 | 50 | 
13 | COc1cc(CCc2ccccc2)c(C(=O)O)c(O)c1CC=C(C)C [AMORFRUTIN A] |  | 50 (≈ 17 µg/mL) | 6.3 (≈ 2.14 µg/mL) | 100 (≈ 34 µg/mL) | 25 (≈ 8.51 µg/mL) | 50 (≈ 17 µg/mL) | 25 (≈ 8.51 µg/mL) | > 50 | > 50 |  | 50 | inactive
14 | COc1cc2c(cc1OC)[C@@H]1C(=O)c3ccc4c(c3O[C@@H]1CO2)C[C@H](C(C)(C)O[C@@H]1O[C@H](CO)[C@@H](O)[C@H](O)[C@H]1O)O4 | 1.7 |  |  |  |  |  |  |  |  |  |  | 
15 | CC(C)=CCC/C(C)=C/Cc1c(O)cc(O)c2c1O[C@H](c1ccccc1)[C@H](O)C2=O |  | 100 (≈ 40.8 µg/mL) | 100 (≈ 40.8 µg/mL) | 50 (≈ 20.4 µg/mL) | 100 (≈ 40.8 µg/mL) | 100 (≈ 40.8 µg/mL) | 100 (≈ 40.8 µg/mL) | > 50 | > 50 | 100 | 100 | 
16 | C=C(C)[C@H]1Cc2c(ccc3c2O[C@@H]2COc4cc(OC)c(OC)cc4[C@@H]2C3=O)O1 [ROTENONE] | 0.3 |  |  |  |  |  |  |  |  |  |  | 
17 | COc1cc2c(cc1OC)[C@@H]1C(=O)c3ccc(O)c(CC=C(C)C)c3O[C@@H]1CO2 [ROTENONIC ACID] | 0.6 |  |  |  |  |  |  |  |  |  |  | 
18 | COC1=CC(=O)[C@]2(C=C1OC)OC[C@H]1Oc3c4c(cc(O)c3C(=O)[C@H]12)OC(C)(C)C=C4 | 1.3 |  |  |  |  |  |  |  |  |  |  | 
19 | C=C(C)[C@@H](O)CC/C(C)=C/Cc1c(OC)cc(CCc2ccccc2)c(C(=O)O)c1O |  |  |  |  |  |  |  |  |  |  |  | inactive
20 | CC(C)=CCC/C(C)=C/Cc1c(O)ccc(C(=O)/C=C/c2ccc(O)cc2)c1O [XANTHOANGELOL] |  | 25 (≈ 9.81 µg/mL) | 3.1 (≈ 1.22 µg/mL) | 12.5 (≈ 4.91 µg/mL) | 6.3 (≈ 2.47 µg/mL) | 12.5 (≈ 4.91 µg/mL) | 3.1 (≈ 1.22 µg/mL) | > 50 | > 50 | 25 | 25 | 
21 | C/C=C1\NC(=O)[C@H](Cc2ccccc2)NC(=O)[C@@H](C(C)C)NC(=O)[C@@H](C(C)CC)NC(=O)[C@H](NC(=O)[C@H](NC(=O)[C@H](CCCN)NC(=O)[C@@H]2CCCN2C(=O)[C@H](NC(=O)[C@@H](NC(=O)[C@@H](NC(=O)[C@H](NC(=O)CCCC(C)C)C(C)C)C(C)O)C(C)C)C(C)C)C(C)CC)C(C)OC(=O)[C@H](C(C)C)NC1=O (some centres not stated) | 4.3 |  |  |  |  |  |  |  |  |  |  | 
22 | COc1c(N2C[C@@H]3CCCN[C@@H]3C2)c(F)cc2c(=O)c(C(=O)O)cn(C3CC3)c12 [MOXIFLOXACIN] |  | < 0.9 | 3.8 (≈ 1.53 µg/mL) | 0.9 (≈ 0.361 µg/mL) | 0.9 (≈ 0.361 µg/mL) | 1.9 (≈ 0.763 µg/mL) | 7.8 (≈ 3.13 µg/mL) |  |  |  |  | 
23 | COc1ccc(-c2coc3c(C/C=C(\C)CCC=C(C)C)c(O)cc(O)c3c2=O)cc1O |  | 100 (≈ 43.7 µg/mL) | 100 (≈ 43.7 µg/mL) | 50 (≈ 21.8 µg/mL) | 100 (≈ 43.7 µg/mL) | 25 (≈ 10.9 µg/mL) | 25 (≈ 10.9 µg/mL) | > 50 | > 50 | 50 | 50 | 
24 | C=C(C)[C@@H](O)CC/C(C)=C/Cc1c(O)cc(CCc2ccccc2)c(C(=O)O)c1O |  |  |  |  |  |  |  |  |  |  |  | inactive
25 | COc1cc(O)c2c(c1)O[C@@H]1COc3cc(OC)c(OC)cc3[C@@H]1C2=O | 0.2 |  |  |  |  |  |  |  |  |  |  | 
26 | C=C(CO)[C@H]1Cc2c(ccc3c2O[C@@H]2COc4cc(OC)c(OC)cc4[C@]2(O)C3=O)O1 [DABINOL] | 0.2 |  |  |  |  |  |  |  |  |  |  | 
27 | COc1cc2c(cc1OC)-c1c(oc3c4c(ccc3c1=O)OC(C)(C)C=C4)CO2 [DEHYDRODEGUELIN] | 10.2 |  |  |  |  |  |  |  |  |  |  | 
28 | CC(C)=CCC/C(C)=C/Cc1c(O)cc(/C=C/c2ccccc2)cc1O [AMORPHASTILBOL] |  | 6.3 (≈ 2.2 µg/mL) | 3.1 (≈ 1.08 µg/mL) | 12.5 (≈ 4.36 µg/mL) | 6.3 (≈ 2.2 µg/mL) | 6.3 (≈ 2.2 µg/mL) | 6.3 (≈ 2.2 µg/mL) | > 50 | > 50 | 50 | 25 | inactive

From ChEMBL document CHEMBL4004808, “Antibacterial and Cytotoxic Phenolic Metabolites from the Fruits of Amorpha fruticosa” (J Nat Prod, 2017)
